# Beta2AR agonist = agonists of human beta-2 adrenergic receptor inducing internalization; 0.43% of 340,000 active; response, % (test concentration not listed); Am2.2-beta2AR cells, FAP receptor internalization, flow cytometry; AID 504454;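 active = response above a set limit, near 3 SD of response in nonfluorescent compounds, cut at about 42% in these data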
# MC4R antagonist = antagonists of human melanocortin 4 receptor (MC4R); P32245; MC4R-expressing cells, MTII-stimulated cAMP, LANCE TR-FRET; inhibition, % at 6.5 µM; 0.48% of 360,000 active;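 active = inhibition above its plate's cutoff, the mean of tested wells on that plate plus 3 SD, cut at about 29% in these data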
#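 system = U2OS cells with stable human MC4R expression | also added = Melanotan II challenge after compound preincubation | dosing = one concentration, 6.5 µM nominal | incubation = compound 30 min, challenge 1 h, detection 1 h | measured by = TR-FRET with Eu-cAMP and labeled anti-cAMP, 671 nm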
# TAAR1 ag = agonists of human TAAR1; Q96RJ0; AID 624467; 0.99% of 360,000 active; activation, % at 3 µM; CHO RD-HGA16 TAAR1, Fluo-8 calcium fluorescence; vehicle wells 0%, saturating PEA agonist 100%;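 active = activation above the mean activation of all test compounds in the run plus 3 SD, cut at about 38% in these data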
#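 Assay system: CHO-derived RD-HGA16 cells with stable Gα16 and human TAAR1; timing: 17-24 h seeding, 75 min 37 °C dye, 30 min RT; read-out: % activation from peak over basal fluorescence ratio, DMSO-to-PEA scaled; measured by: kinetic Fluo-8 calcium fluorescence; benchmarks: low control DMSO, high control PEA (EC100); doses: 3 µM single concentration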
# MC4R ag barr = human MC4R agonism via beta-arrestin; 0.98% of 360,000 active; U2OS MC4R beta-arrestin complementation, luminescence; percent of melanotan II response, DMSO zero; AID 540308; activation, % at 8.9 µM; P32245;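 active = activation above a per-plate cutoff, the mean activation of sample wells on that plate plus 3 SD, cut at about 8% in these data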
# TAAR1 antag = antagonists of human TAAR1 | Q96RJ0 | CHO RD-HGA16 TAAR1, Fluo-8 calcium fluorescence, antagonist | inhibition, % at 3 µM | 1.5% of 360,000 active | AID 624466;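 active = inhibition above a per-plate cutoff, the mean inhibition of test compounds on that plate plus 3 SD, cut at about 49% in these data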
#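 test system = CHO RD-HGA16 cells bearing hTAAR1 | replication = singlicate | controls = DMSO-only wells and EC80 β-PEA-stimulated wells | reagent = EC80 β-phenethylamine stimulus | read-out basis = percent inhibition of PEA-evoked calcium signal, max/basal emission ratio | schedule = seeding 17-24 h prior, 75-min 37 °C, 30-min RT dye loading | signal = kinetic Fluo-8 calcium fluorescence measurement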
# HTR2A ag = activates the mouse 5-HT2A serotonin receptor. CHO-K1 mHTR2A beta-arrestin complementation, luminescence; percent of 30 µM serotonin response. activation, % at 7.6 µM. 0.66% of 360,000 active;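 active = activation above a run cutoff, the mean activation of all tested compounds plus 3 SD, cut at about 14% in these data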
# Target sequence (P35363 whole entry, looked up): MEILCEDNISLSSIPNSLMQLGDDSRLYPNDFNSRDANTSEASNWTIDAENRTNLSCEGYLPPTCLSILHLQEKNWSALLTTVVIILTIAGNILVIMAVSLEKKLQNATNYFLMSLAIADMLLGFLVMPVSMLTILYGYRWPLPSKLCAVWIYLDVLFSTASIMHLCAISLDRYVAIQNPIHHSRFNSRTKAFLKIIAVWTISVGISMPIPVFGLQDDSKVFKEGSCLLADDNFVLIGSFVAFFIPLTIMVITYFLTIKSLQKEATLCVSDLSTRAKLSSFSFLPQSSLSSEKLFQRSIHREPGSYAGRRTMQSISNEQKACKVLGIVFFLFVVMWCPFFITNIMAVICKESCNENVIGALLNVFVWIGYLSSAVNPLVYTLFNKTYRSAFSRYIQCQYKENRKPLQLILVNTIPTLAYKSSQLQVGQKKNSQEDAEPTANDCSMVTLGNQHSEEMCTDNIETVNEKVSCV
# Numbers stand for hits; n = inactive; x = no result given. This is a sample that favours compounds with a hit; in the whole collection about 4.3% have one here.
SMILES,Beta2AR agonist,MC4R antagonist,TAAR1 ag,MC4R ag barr,TAAR1 antag,HTR2A ag
Cn1c(N)c(C(=O)COC(=O)C2(c3ccc(Cl)cc3)CCCC2)c(=O)n(C)c1=O,n,n,n,n,n,n
COc1ccccc1Nc1nc2ccc(C)cc2n2cnnc12,n,n,n,n,n,n
COc1ccc(/C=N\NC(=O)c2ccccc2[N+](=O)[O-])cc1COc1c(F)c(F)c(F)c(F)c1F,52.6,n,n,n,n,n
Cn1c2ccccc2c(=O)c2cc(C#Cc3ccc(N)cc3)ccc21,n,n,n,n,49,n
COc1ccc(-c2cnc3c(NC(C)=O)cc(-c4ccc(C(=O)NC5CC5)cc4)cn23)cc1OC,x,n,n,n,n,n
Cc1[nH]nc2c1C(c1cccs1)C(C#N)=C(N)O2 (configuration not stated),n,n,n,n,n,n
C[C@H]1CN([C@@H](C)CO)C(=O)CCCn2cc(nn2)CO[C@@H]1CN(C)C(=O)c1ccccc1,x,x,n,x,n,x
CC(=O)C1=CCN(C)CC1,x,x,n,x,n,x
C=CCNc1c2c(nc3nnnn13)CCCC2,n,n,n,n,n,n
CCOC(=O)c1c(C)nc2sc(C(=O)Nc3ccc(OC)cc3)c(N)c2c1-c1ccc(OC)cc1,n,n,n,n,n,n
CC(C)(C)c1ccc(C(=O)Nc2nnc(Cc3c[nH]c4ccccc34)s2)cc1,n,n,n,8.3,n,n
CC12CCC(=O)N1C(C(=O)Nc1nc(-c3cc(F)ccc3F)cs1)CS2 (configuration not stated),n,n,n,n,n,n
COc1ccc(Cc2nnc(NC(=O)c3cccc([N+](=O)[O-])c3C)s2)cc1,n,n,61,n,n,n
O=C(N[C@@H](Cc1ccccc1)C(=O)OCc1ccccc1)c1nc[nH]c1C(=O)N1CCN(c2ccccc2)CC1,n,n,n,n,52,n
O=C(/C=C/c1ccco1)OCC(=O)c1ccc(OC(F)F)cc1,n,n,n,n,n,n
CC(=O)Nc1ccc(NC(=O)COC(=O)C2(c3ccc(Cl)cc3)CCCC2)cc1,n,n,39,n,49,n
O=S(=O)(Nc1ccc2c(c1)OCCO2)c1ccc(F)cc1,n,n,40,n,n,n
c1ccc2c(CCNc3ncnc4nc[nH]c34)cccc2c1,n,n,n,n,67,n
COc1ccccc1S(=O)(=O)N(C)C[C@H]1Oc2cc(Br)ccc2S(=O)(=O)N([C@H](C)CO)C[C@H]1C,x,x,n,x,n,x
O=C(C1CCN(S(=O)(=O)c2cccc3nsnc23)CC1)N1CCCCC1,n,n,n,n,n,n
OCCNCc1ccc(OCc2ccc(Cl)cc2Cl)cc1,n,n,n,n,n,n
COc1cc2c(cc1NC(=O)CSc1ccccc1)oc1ccccc12,n,n,n,n,n,n
Cc1cccc(Cn2cnc3c(nnn3Cc3ccccc3F)c2=O)c1,n,n,n,n,60,n
O=C(N/N=C/c1ccc(Cl)cc1)c1ccc2nc[nH]c2c1,x,n,n,n,53,n
O=C(Nc1cccc(S(=O)(=O)N2CCOCC2)c1)c1ccc2c(=O)n3c(nc2c1)CCCCC3,n,n,n,n,51,n
SMILES,Beta2AR agonist,MC4R antagonist,TAAR1 ag,MC4R ag barr,TAAR1 antag,HTR2A ag
COc1ccc(N(C(=O)CCl)C(C(=O)NC2CCCCC2)c2cccnc2)cc1 (configuration not stated),n,n,n,8.7,n,n
CN(C)c1ccc(C#Cc2ccc3cc(CCO)oc(=O)c3c2)cc1,n,43.0,x,n,x,n
CCc1cc2c(COC(=O)c3cccc(S(C)(=O)=O)c3)cc(=O)oc2cc1O,61.1,n,n,n,n,n
c1ccc(CCN(Cc2ccccc2)Cc2nc(C3CC3)no2)cc1,n,n,38.0,n,n,n
O=C(CSc1n[nH]c(-c2ccco2)n1)Nc1ccccc1Cl,n,n,n,n,n,n
COC(=O)c1[nH]c2ccccc2c1NC(=O)CNC1CCCCC1,n,n,n,n,60.6,n

# Screens: PubChem, several laboratories
